In ChEMBL document CHEMBL4699658, “EST64454: a Highly Soluble σ Receptor Antagonist Clinical Candidate for Pain Management” (J Med Chem, 2020):
Converted amounts (≈) assume the structure as drawn.

Experiments:
[1] = Displacement of [3H]-DTG from sigma2 receptor in guinea pig brain membranes incubated for 120 mins by liquid scintillation counting method; type: cell membranes, Cavia porcellus, Cell membrane
Procedure, shortened: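 Guinea pig brain membranes (200 μg) incubated with 10 nM [³H]-DTG in 50 mM Tris-HCl pH 8, σ1R masked with 400 nM (+)-SKF10047, at 25 °C for 120 min. Nonspecific binding defined by 10 μM haloperidol. Filtration, three washes with ice-cold 50 mM Tris-HCl pH 7.4, scintillation counting. Ki given as mean of two determinations.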

[2] = biological target: T1, Sigma non-opioid intracellular receptor 1 (Homo sapiens, UniProt Q99720); experiment: Displacement of [3H]-(+)-pentazocine from human sigma1 receptor expressed in HEK293 cell membranes incubated for 120 mins by liquid scintillation counting method; parameters: species or system Cell membrane
T1 sequence (Q99720 whole entry): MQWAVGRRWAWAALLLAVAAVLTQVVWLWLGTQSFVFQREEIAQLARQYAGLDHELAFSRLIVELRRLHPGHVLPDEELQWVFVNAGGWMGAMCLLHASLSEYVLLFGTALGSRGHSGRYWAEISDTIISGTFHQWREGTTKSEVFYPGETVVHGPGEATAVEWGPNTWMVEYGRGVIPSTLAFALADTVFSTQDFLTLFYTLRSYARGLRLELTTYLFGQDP

[3] = biological target: Voltage-gated inwardly rectifying potassium channel KCNH2 (Homo sapiens, UniProt Q12809); experiment: Inhibition of human ERG expressed in CHO cells by patch clamp assay; type: cell-based
Voltage-gated inwardly rectifying potassium channel KCNH2, sequence (Q12809 whole entry): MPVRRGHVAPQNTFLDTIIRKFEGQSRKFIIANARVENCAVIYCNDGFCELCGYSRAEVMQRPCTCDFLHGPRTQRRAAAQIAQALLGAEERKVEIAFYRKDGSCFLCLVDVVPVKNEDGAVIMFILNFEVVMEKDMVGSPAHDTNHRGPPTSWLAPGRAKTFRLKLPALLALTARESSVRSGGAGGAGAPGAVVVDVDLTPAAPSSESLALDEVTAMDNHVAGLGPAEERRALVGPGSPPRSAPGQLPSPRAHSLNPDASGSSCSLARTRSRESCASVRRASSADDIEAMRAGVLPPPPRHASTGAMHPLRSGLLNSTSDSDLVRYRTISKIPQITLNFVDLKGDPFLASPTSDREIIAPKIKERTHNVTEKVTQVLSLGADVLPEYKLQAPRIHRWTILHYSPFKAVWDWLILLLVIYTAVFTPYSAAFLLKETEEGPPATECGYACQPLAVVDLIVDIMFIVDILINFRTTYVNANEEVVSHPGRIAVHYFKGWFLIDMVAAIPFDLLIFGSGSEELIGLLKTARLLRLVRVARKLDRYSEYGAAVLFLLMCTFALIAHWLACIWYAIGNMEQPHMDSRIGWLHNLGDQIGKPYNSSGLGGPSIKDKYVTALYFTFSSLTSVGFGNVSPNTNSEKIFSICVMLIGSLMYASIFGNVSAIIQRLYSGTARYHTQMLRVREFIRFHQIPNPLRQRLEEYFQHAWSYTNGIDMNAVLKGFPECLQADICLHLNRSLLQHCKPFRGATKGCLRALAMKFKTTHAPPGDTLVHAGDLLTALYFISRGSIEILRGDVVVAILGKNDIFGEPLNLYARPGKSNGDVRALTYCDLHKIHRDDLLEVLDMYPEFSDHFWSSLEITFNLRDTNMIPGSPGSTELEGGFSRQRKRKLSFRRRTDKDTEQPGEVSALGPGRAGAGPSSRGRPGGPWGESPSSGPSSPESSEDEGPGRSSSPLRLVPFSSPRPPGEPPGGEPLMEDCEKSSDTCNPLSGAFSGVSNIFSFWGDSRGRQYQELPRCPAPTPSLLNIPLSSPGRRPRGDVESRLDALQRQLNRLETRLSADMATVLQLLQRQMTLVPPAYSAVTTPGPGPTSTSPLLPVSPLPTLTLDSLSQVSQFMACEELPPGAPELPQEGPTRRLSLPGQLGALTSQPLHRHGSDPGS

[4] = Aqueous solubility of compound; type: physicochemical
Cavia porcellus = organism: Cavia porcellus; experiment: Displacement of [3H]-DTG from sigma2 receptor in guinea pig brain membranes at 1 uM incubated for 120 mins by liquid scintillation counting method relative to control; settings: Cell membrane
[5] = Thermodynamic solubility in pH 2 buffer; type: physicochemical; settings: read-out: Therm_solubility
[6] = Thermodynamic solubility in pH 7.4 buffer; type: physicochemical; settings: read-out: Therm_solubility
Mus musculus [7] = experiment: Analgesic activity in orally dosed mouse model of […]-induced mechanical hypersensitivity-induced pain assessed as reduction in mechanical hypersensitivity at 80 mg/kg, po; type: functional; parameters: scale not given: the % may be the effect or the level left
[8] = Cmax in CD1 mouse at 10 mg/kg, po by HPLC-MS/MS analysis; type: ADME, organism-based; parameters: route oral, dose 10 mg/kg; settings: in vivo
Procedure, shortened: (§1)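 Male CD1 mice (25−30 g), groups of 16, given 10 mg/kg orally in 0.5% hydroxypropyl methylcellulose or 1 mg/kg iv in saline. Blood drawn at several times (saphenous vein or intracardiac puncture) into heparinized tubes. Plasma spun at 4 °C, stored at −80 °C, protein-precipitated and assayed by HPLC-MS/MS. Parameters from noncompartmental analysis of concentration−time curves; clearance expressed as % liver blood flow.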

[9] = Elimination half life in CD1 mouse at 10 mg/kg, po by HPLC-MS/MS analysis; type: ADME, organism-based; settings: in vivo, read-out: beta t1/2 (converted); procedure, shortened: as §1
[10] = AUC (0 to infinity) in CD1 mouse at 10 mg/kg, po by HPLC-MS/MS analysis; type: ADME, organism-based; parameters: time infinity, route oral, dose 10 mg/kg; settings: in vivo; procedure, shortened: as §1
[11] = Clearance in CD1 mouse at 10 mg/kg, po by HPLC-MS/MS analysis relative to liver blood flow; type: ADME, organism-based; settings: in vivo
[12] = Volume of distribution at steady state in CD1 mouse at 10 mg/kg, po by HPLC-MS/MS analysis; type: ADME, organism-based; settings: in vivo; procedure, shortened: as §1
[13] = Oral bioavailability in CD1 mouse at 10 mg/kg by HPLC-MS/MS analysis; type: ADME, organism-based; settings: in vivo; procedure, shortened: as §1
[14] = Cmax in Wistar rat at 10 mg/kg, po by HPLC-MS/MS analysis; type: ADME, organism-based; parameters: route oral, dose 10 mg/kg; settings: in vivo
Procedure, shortened: (§2)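 Male Wistar rats (250−300 g), groups of two, dosed orally at 10 mg/kg in 0.5% hydroxypropyl methylcellulose or iv at 1 mg/kg in saline. Serial blood into heparinized tubes (saphenous vein or cardiac puncture). Plasma kept at −80 °C and measured by HPLC-MS/MS after protein precipitation. Noncompartmental analysis gave parameters; clearance given as % liver blood flow.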

[15] = Elimination half life in Wistar rat at 10 mg/kg, po by HPLC-MS/MS analysis; type: ADME, organism-based; settings: in vivo, read-out: beta t1/2 (converted); procedure, shortened: as §2
[16] = AUC (0 to infinity) in Wistar rat at 10 mg/kg, po by HPLC-MS/MS analysis; type: ADME, organism-based; parameters: route oral, time infinity, dose 10 mg/kg; settings: in vivo; procedure, shortened: as §2
[17] = Clearance in Wistar rat at 10 mg/kg, po by HPLC-MS/MS analysis relative to liver blood flow; type: ADME, organism-based; settings: in vivo
[18] = Volume of distribution at steady state in Wistar rat at 10 mg/kg, po by HPLC-MS/MS analysis; type: ADME, organism-based; settings: in vivo; procedure, shortened: as §2
[19] = Oral bioavailability in Wistar rat at 10 mg/kg by HPLC-MS/MS analysis; type: ADME, organism-based; settings: in vivo; procedure, shortened: as §2
HepG2 = experiment: Toxicity in human HepG2 cells assessed as reduction in cell viability up to 100 uM by MTT assay; type: cell-based
Procedure, shortened: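 HepG2 cells exposed to compound at up to 100 μM; viability read by MTT assay.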

[20] = Lipophilicity, logP of compound; type: physicochemical; settings: octanol/water
Procedure, shortened: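 Log P determined by a pHmetric technique on a GlpKa or Sirius-T3 instrument.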

[21] = Permeability in human Caco-2 cells; type: ADME, cell-based; settings: read-out: permeability
[22] = Induction of CYP450 expression in human HepaRG cells at 50 uM; type: ADME, cell-based
Procedure, shortened: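 HepaRG cells exposed to compound at concentrations up to 50 μM; CYP induction assessed.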

[23] = Genotoxicity in Salmonella typhimurium by Ames test; type: toxicity; settings: salmonella enterica subsp. enterica serovar typhimurium
Mus musculus [24] = experiment: Analgesic activity in orally dosed mouse model of intraplantar capsaicin-induced mechanical hypersensitivity-induced pain assessed as reduction in mechanical hypersensitivity; type: functional; settings: po
[25] = biological target: T1, Sigma non-opioid intracellular receptor 1; experiment: Antagonist activity at human sigma1 receptor expressed in HEK293 cell membranes assessed as ratio of Ki without phenytoin/Ki with phenytoin by [3H]-(+)-pentazocine displacement assay; settings: Cell membrane, filed as antagonist

With CC(C)=CCN1CC[C@]2(C)c3cc(O)ccc3C[C@H]1[C@H]2C [(+)-PENTAZOCINE] the Ki [1] was 719 nM.
Cc1cc(CCCN2CCOCC2)nn1-c1ccc(Cl)c(Cl)c1 showed a Ki [2] of 5 nM and a Ki [1] of 232 nM.
In the case of Cc1cc(COCCN2CCCC2)nn1-c1ccc(Cl)c(Cl)c1, the Ki [2] is reported as 6 nM, the Ki [1] is reported as 27 nM and the IC50 [3] is reported as 5120 nM.
Cc1cc(COCCN2CCOCC2)nn1C1CCCC1 showed a Ki [2] of 240 nM and a Ki [1] greater than 10000 nM.
With O=C(CCCN1CCC(O)(c2ccc(Cl)cc2)CC1)c1ccc(F)cc1 [HALOPERIDOL] the Ki [1] was 22 nM.
CC(=O)N1CCN(CCOCc2cc(C)n(-c3ccc(F)c(F)c3)n2)CC1 gave a Ki [2] of 58 nM, a Ki [1] greater than 10000 nM and an IC50 [3] greater than 10000 nM.
For Cc1cc(COCCN2CCCCC2)nn1-c1ccc(Cl)c(Cl)c1, the Ki [2] was 2 nM and the Ki [1] was 28 nM.
Clc1ccc(-n2ccc(COCCN3CCOCC3)n2)cc1Cl gave a Ki [2] of 2 nM and a Ki [1] of 137 nM.
For Cc1cc(OCCN2CCOCC2)nn1-c1ccc2ccccc2c1, the solubility [4] was 200 µg/mL (≈ 593 µM), the Ki [1] was greater than 1000 nM and the inhibition (Cavia porcellus) was less than 50%. It also gave a solubility thermodynamic [5] of 230 µg/mL (≈ 682 µM), a solubility thermodynamic [6] of 230 µg/mL (≈ 682 µM) and an Activity (Mus musculus [7]) of 54%. For the same compound, the Cmax [8] was 622 ng/mL, the half-life [9] was 0.7 h and the AUC(0-inf) [10] was 958 ng·h/mL. For the same compound, the CL [11] was 65%, the Vdss [12] was 2.2 L/kg and the bioavailability [13] was 34%. For the same compound, the Cmax [14] was 301 ng/mL, the half-life [15] was 1.2 h and the AUC(0-inf) [16] was 428 ng·h/mL. The CL [17] was 109%, the Vdss [18] was 2.9 L/kg and the bioavailability [19] was 15%.
Cc1cc(COCCN2CCOCC2)nn1-c1ccc2ccccc2c1 gave a Ki [2] of 209 nM, a Ki [1] greater than 1000 nM and an inhibition (Cavia porcellus) of less than 50%.
Cc1cc(COCCN2C[C@@H](C)O[C@@H](C)C2)nn1-c1ccc(Cl)c(Cl)c1 showed a Ki [2] of 3 nM and a Ki [1] of 180 nM.
Cc1ccccc1NC(=N)Nc1ccccc1C [DITOLYLGUANIDINE] gave a Ki [1] of 23 nM.
CC(=O)N1CCN(CCOCc2cc(C)n(-c3ccc(Cl)c(Cl)c3)n2)CC1 gave a Ki [2] of 15 nM, a Ki [1] greater than 1000 nM and an inhibition (Cavia porcellus) of less than 50%. For the same compound, the IC50 [3] was greater than 10000 nM.
With Cc1cc(COCCN2CCOCC2)nn1-c1ccc(Cl)c(Cl)c1 the Ki [2] was 14 nM and the Ki [1] was 399 nM.
In the case of CC(=O)N1CCN(CCOCc2ccn(-c3ccc(F)c(F)c3)n2)CC1.Cl, the Activity (HepG2) is reported as “Non-Toxic”, the Ki [2] is reported as 22 nM and the Ki [1] is reported as greater than 10000 nM. For the same compound, the IC50 [3] was greater than 10000 nM, the logP [20] was 1.7 and the Papp [21] was 51.5 ×10⁻⁶ cm/s. For the same compound, the Activity [22] was “Non-Toxic”, the Activity [23] was “Non-Toxic” and the ED50 (Mus musculus [24]) was 33 mg/kg. For the same compound, the Activity (Mus musculus [7]) was 95%, the Cmax [8] was 771 ng/mL and the half-life [9] was 3.4 h. It also gave an AUC(0-inf) [10] of 1430 ng·h/mL, a CL [11] of 89% and a Vdss [12] of 4.4 L/kg. For the same compound, the bioavailability [13] was 69%, the Cmax [14] was 1180 ng/mL and the half-life [15] was less than 1 h. It also gave an AUC(0-inf) [16] of 2640 ng·h/mL, a CL [17] of 70% and a Vdss [18] of 1.2 L/kg. For the same compound, the bioavailability [19] was 60% and the Ratio Ki [25] was 0.9.
Compound CC(=O)N1CCN(CCCOCc2cc(C)n(-c3ccc(Cl)c(Cl)c3)n2)CC1 has a Ki [2] of 9 nM, a Ki [1] greater than 1000 nM and an inhibition (Cavia porcellus) of less than 50%. The IC50 [3] was 4080 nM.
Cc1cc(COCCN2CCNCC2)nn1-c1ccc(Cl)c(Cl)c1 gave a Ki [2] of 278 nM.
With Cc1cc(CCCCN2CCOCC2)nn1-c1ccc(Cl)c(Cl)c1 the Ki [2] was 9 nM and the Ki [1] was 116 nM.
